Compounds with a hit are over-represented: about 2.1% of the library has one in this group of screens.
DNA FID counter = fluorescent intercalator displacement, NS3 helicase counter-screen; AID 1845; actives 0.17% (n = 290,000); inhibition, % at 7.9 µM; DNA fluorescent intercalator displacement, fluorescence; in the data active = inhibition above about 37%;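 note: 0% = vehicle and 100% = reference compound; higher means more ethidium bromide displaced from hairpin DNA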
NS3 helicase inh = blocks Hepatitis C virus NS3 helicase unwinding; inhibition, % at 10.9 µM; NS3 helicase DNA unwinding, Cy5 molecular beacon fluorescence; actives 0.56% (n = 290,000);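 active = inhibition above the mean of all tested compounds plus 3 SD, set per campaign, cut at about 35% in these data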;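 note: 0% = DMSO wells and 100% = thioflavine S control wells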
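Measured by: Cy5 fluorescence, 0 and 60 min reads / Assay system: NS3 helicase fragment of HCV / Control set: low DMSO, high thioflavine S at 110 µM / Times: 1 h reaction at 25 °C, ATP-initiated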
VIM-2 inhibitor = inhibitors of Pseudomonas aeruginosa VIM-2 metallo-beta-lactamase. purified VIM-2, nitrocefin hydrolysis, epi-absorbance fluorescence. inhibition, % at 5.6 µM. actives 0.89% (n = 290,000);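 active = inhibition above the mean of all tested compounds plus 3 SD, cutoff set per screening run, cut at about 7.5% in these data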;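 note: red hydrolysis product quenches plate fluorescence so inhibitors raise well fluorescence; 0% = enzyme with DMSO and 100% = DMSO without enzyme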
IMP-1 inh = blocks Pseudomonas aeruginosa IMP-1 metallo-beta-lactamase | purified IMP-1, nitrocefin hydrolysis, epi-absorbance fluorescence | inhibition, % at 5.6 µM | actives 0.45% (n = 290,000) | AID 1556;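 active = inhibition above the mean plus 3 SD of all compounds in the same screening run, cut at about 4.5% in these data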;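 note: 0% = IMP-1 with DMSO and 100% = DMSO wells lacking enzyme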
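Material – recombinant IMP-1 enzyme, purified · Amount – IMP-1 0.2 nM before substrate addition · Medium – HEPES buffer pH 7.1 with ZnSO4 and Brij 35 · Timing – 25 °C, 15 min preincubation, 25 min reaction · Measured by – plate fluorescence quenching by hydrolysis product, ex 480/em 530 nm · Read-out – percent enzyme inhibition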
SUMO HTRF inh = blocks human SUMOylation mediated by UBC9. P63279. HTRF SUMOylation assay, SAE1/SAE2 + UBC9, in vitro. inhibition, % at 35 µM. actives 0.36% (n = 290,000). AID 2006; in the data active = inhibition above about 50%, passing the limit was not always enough
Target sequence (P63279 whole entry, looked up): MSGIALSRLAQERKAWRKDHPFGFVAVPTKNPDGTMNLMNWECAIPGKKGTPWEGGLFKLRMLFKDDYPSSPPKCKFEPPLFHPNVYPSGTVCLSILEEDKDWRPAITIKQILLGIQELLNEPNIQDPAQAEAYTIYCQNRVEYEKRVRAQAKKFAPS
The depositor's hits bear a star; nt = no result given.

SMILES | DNA FID counter | NS3 helicase inh | VIM-2 inhibitor | IMP-1 inh | SUMO HTRF inh
COc1cc2cccc(OC)c(=O)c2c(OC)c1OC | -9 | 2 | -2 | -2 | 19
COc1ccccc1NC(=O)Cc1cccs1 | -2 | 5 | -4 | -2 | 18
CC(C)C(C)NC(=O)CN1C(=O)NC2(CCc3ccccc32)C1=O (stereo not given) | -4 | 1 | -2 | -1 | 13
Cc1ccc(-c2nn(-c3ccccc3)cc2C=O)o1 | -8 | 34 | 2 | 1 | 7
CCOC(=O)N1CCN(S(=O)(=O)c2ccc(OCC(=O)OC)c(Cl)c2)CC1 | -12 | 10 | -1 | 5.0* | -15
COc1ccc(-n2cccc2/C=C2\C(=N)N3N=C(C(C)C)SC3=NC2=O)cc1 | -30 | 25 | -2 | -2 | 19
O=C(c1cnc2n(c1=O)CCS2)N1CCN(C(c2ccccc2)c2ccc(Cl)cc2)CC1 (stereo not given) | -38 | -4 | 1 | 5.9* | 5
Cc1cccc(N2C(=O)C(Oc3ccc(Cl)cc3Cl)C2C=O)c1C (stereo not given) | -6 | -6 | -2 | -3 | 1
CCCCN(CC)CCCNC(=S)Nc1ccc2nc(N3CCN(CC)CC3)cc(C)c2c1 | 52* | 11 | 4 | -2 | 24
CCN(CC)C(=O)CCSc1nnc(-c2ccco2)o1 | -10 | 4 | -6 | -5 | 0
O=C1N(c2ccc(Cl)c(Cl)c2)CN(Cc2ccccc2)CN1n1cnnc1 | 3 | 3 | 0 | -1 | 61*
COc1ccc(-c2cc3c(=O)n(CC(=O)NCCCc4ccccc4)ncn3n2)cc1 | -15 | 21 | 0 | 15* | 17
CCc1ccc(Nc2n[n+](-c3ccccc3)c(-c3ccc(N(CC)CC)cc3)s2)cc1 | -4 | -72 | 3 | 7.9* | 11
CCOc1ccc(Br)cc1S(=O)(=O)Nc1cccc(S(=O)(=O)N(C)C)c1 | -21 | -2 | -2 | -1 | 2
CCOc1ccc(-c2nnc(-c3cccnc3)o2)cc1OCC | -34 | 6 | 11* | -4 | 25
CCOC(=O)c1cnc2c(Cl)c(Cl)ccc2c1NCCN1CCOCC1 | -20 | -1 | 7.7* | -2 | 21
Cc1nc(NCCN2CCOCC2)c2oc3ccccc3c2n1 | 4 | -2 | 4 | -3 | 17
COc1ccc(CCn2c(=N)c(C(=O)NCCN3CCOCC3)cc3c(=O)n4ccccc4nc32)cc1OC | 44* | 6 | 8.2* | 1 | 16
CCc1cc(=O)oc2c3c(cc(OCC(=O)NCCC(=O)O)c12)OC(C)(C)CC3 | -28 | 13 | 2 | -5 | 38
N#C/C(=C\c1ccc(C(=O)O)cc1)c1nc2sc3c(c2c(=O)[nH]1)CCCC3 | -13 | 14 | -3 | -2 | 60*
O=C(C[n+]1cccc(Br)c1)c1ccc(-c2ccccc2)cc1 | 2 | -15 | -2 | -2 | 15
CC(=O)Nc1ccc(NC(=O)Cn2c(-c3ccc(F)cc3)cnc2SCC(=O)Nc2c(C)cccc2C)cc1 | 2 | 7 | -3 | 0 | 51*
CCN=C1S/C(=C\c2cc(OCC)c(O)cc2Br)C(=O)N1CC | 7 | 2 | 7.8* | -1 | 13
CCOC(=O)C(=CNc1ccc(C(F)(F)F)cc1)C(=O)OCC | -17 | -7 | -2 | -3 | 6
O=C(O)c1c(C(=O)O)c(-c2ccc(F)cc2)n2c1CCC2 | -1 | 10 | 11* | 1 | 5
SMILES | DNA FID counter | NS3 helicase inh | VIM-2 inhibitor | IMP-1 inh | SUMO HTRF inh
NC(=O)c1ccc(-n2nnnc2SCC(=O)c2ccc(O)c(O)c2)cc1 | -3 | 11 | 11* | 0 | 16
O=C1C2CC=C(Cl)CC2C(=O)N1CCc1ccccc1 (stereo not given) | -10 | 13 | -1 | 6.9* | 8
O=S(=O)(Nc1ccccc1N1CCCCC1)c1ccc(F)cc1 | -16 | 3 | 0 | 4.7* | -12
COc1cc(C2CC(=O)Nc3ccccc3S2)cc(OC)c1OC (stereo not given) | 89* | -13 | 1 | -1 | 14
Nc1nc(-c2cccs2)c(-c2cccs2)s1 | 0 | 12 | -2 | 16* | 7
CC(NCC(O)COc1ccc2ccccc2c1)c1ccccc1 (stereo not given) | 20 | -79 | -3 | -1 | 13
Cc1ccc(-n2nc3c(=O)n(CC(=O)NCc4ccccn4)nc(C)c3c2C)cc1 | -28 | 9 | -2 | -3 | 2
N#CC1=C(S)N(c2ccccc2)C(c2ccc(-c3ccc(Cl)c(Cl)c3)o2)NC1=O (stereo not given) | -13 | 25 | -2 | 5.2* | 35
COCC(=O)N1CCCC(N(C)CCc2ccc(OC)c(OC)c2)C1 (stereo not given) | -2 | 0 | -2 | 8.0* | -10
